Source: PubChem BioAssay (several laboratories)
Platelet DG rel = modulates dense granule release in human platelets; human platelet-rich plasma, SFLLRN dense granule ATP release, luminescence; inhibition, %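 (compounds screened at 7.5 µM in platelet-rich plasma)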; 300,000 compounds, 0.22% hits;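 active = mean replicate score, as percent of positive control, at or above 50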
VLA-4 inh = inhibition in a human VLA-4 binding assay. P13612. VLA-4 expressing cells, ligand binding flow cytometry. inhibition, % (about 7 µM as worked out from the volumes in the protocol). 330,000 compounds, 0.2% hits. AID 2557; in the data active = inhibition above about 50%
Target sequence (P13612 whole entry, looked up): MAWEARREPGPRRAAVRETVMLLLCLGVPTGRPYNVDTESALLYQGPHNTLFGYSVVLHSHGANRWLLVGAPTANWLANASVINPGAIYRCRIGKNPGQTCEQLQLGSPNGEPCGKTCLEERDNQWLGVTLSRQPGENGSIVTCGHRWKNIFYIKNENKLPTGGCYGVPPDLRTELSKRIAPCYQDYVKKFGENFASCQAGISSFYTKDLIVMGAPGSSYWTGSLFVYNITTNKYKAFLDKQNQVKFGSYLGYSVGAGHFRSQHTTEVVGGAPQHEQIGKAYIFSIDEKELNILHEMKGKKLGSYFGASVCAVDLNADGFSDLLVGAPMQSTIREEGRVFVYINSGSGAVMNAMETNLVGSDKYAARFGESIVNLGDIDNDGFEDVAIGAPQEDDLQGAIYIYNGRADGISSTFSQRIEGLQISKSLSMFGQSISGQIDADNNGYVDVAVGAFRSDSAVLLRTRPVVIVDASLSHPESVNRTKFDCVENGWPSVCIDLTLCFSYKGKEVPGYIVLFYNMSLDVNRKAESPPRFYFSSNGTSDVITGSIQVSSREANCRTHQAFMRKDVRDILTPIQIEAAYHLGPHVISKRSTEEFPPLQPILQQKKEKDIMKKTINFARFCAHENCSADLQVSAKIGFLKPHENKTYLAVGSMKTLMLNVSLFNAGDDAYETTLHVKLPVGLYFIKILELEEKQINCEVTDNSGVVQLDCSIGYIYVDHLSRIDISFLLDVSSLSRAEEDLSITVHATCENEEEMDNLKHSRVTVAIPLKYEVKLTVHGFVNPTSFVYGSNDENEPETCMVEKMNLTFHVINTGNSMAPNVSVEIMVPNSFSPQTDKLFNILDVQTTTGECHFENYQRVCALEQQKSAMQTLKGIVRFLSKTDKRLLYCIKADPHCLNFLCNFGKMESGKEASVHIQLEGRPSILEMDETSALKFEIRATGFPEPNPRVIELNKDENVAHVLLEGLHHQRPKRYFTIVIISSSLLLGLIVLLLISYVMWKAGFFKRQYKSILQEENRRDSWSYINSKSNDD
TAAR1 ag = agonists of human TAAR1; CHO RD-HGA16 TAAR1, Fluo-8 calcium fluorescence; vehicle wells 0%, saturating PEA agonist 100%; activation, % at 3 µM; 360,000 compounds, 0.99% hits; AID 624467;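 active = activation above the mean activation of all test compounds in the run plus 3 SD, cut at about 38% in these data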
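System: CHO RD-HGA16 cells carrying human TAAR1 plus Gα16; Incubation: 17-24 h seeding, 75 min 37 °C dye, 30 min RT; Measured by: Fluo-8 fluorescence, 5 s baseline then 140 s kinetic read; Control set: DMSO and PEA EC100; Replication: single well for each compound.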
TAAR1 antagonist = antagonists of human TAAR1. Q96RJ0. CHO RD-HGA16 TAAR1, Fluo-8 calcium fluorescence, antagonist. inhibition, % at 3 µM. 360,000 compounds, 1.5% hits. AID 624466;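 active = inhibition above a per-plate cutoff, the mean inhibition of test compounds on that plate plus 3 SD, cut at about 49% in these data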
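System: RD-HGA16 CHO cells with stable hTAAR1 and Gα16 | Probe or stimulus: EC80 β-phenethylamine stimulus | Dosing: 3 µM, single point | Times: Dye loading 75 min at 37 °C, then 30 min room temperature | Measured by: Fluo-8 calcium-sensitive fluorescence | Read-out basis: % inhibition of agonist calcium response | Replicates: n of 1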
Rce1 inhib = yeast Ras-converting enzyme inhibition; 290,000 compounds, 0.27% hits; yeast membranes, quenched prenylated peptide cleavage fluorescence; calls only; Q03530; AID 2563;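 active = fall in fluorescence gain of 50% or more versus controls, with final raw signal at or below 3038400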
TAAR1 nonsel count = nonselective antagonist in TAAR1 antagonist counter-screen. shares compounds with TAAR1 antagonist. counterscreen cell line, calcium fluorescence, antagonist mode. inhibition, % at 3 µM. 2,400 compounds, 77% hits; in the data active = inhibition above about 22%;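 note: CHO-Ga16 host cells stimulated with ATP at an EC80 level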
TAAR1 ant conf = human TAAR1 antagonism, confirmed | 2,400 compounds, 40% hits | TAAR1-expressing cells, fluorescence antagonist read-out | shares compounds with TAAR1 antagonist | inhibition, % at 3 µM; in the data active = inhibition above about 49%;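 note: CHO-Ga16 host cells challenged with agonist PEA near its EC80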
Ga16 ag counter = nonselective Ga16 agonism, counter-screen; Ga16-expressing cells, calcium fluorescence, agonist counterscreen; activation, % at 3 µM; 2,400 compounds, 18% hits; shares compounds with TAAR1 antagonist; AID 651953; in the data active = activation above about 12%
TAAR1 ag counter = TAAR1 agonism, antagonist counter-screen; shares compounds with TAAR1 antagonist; 2,400 compounds, 2% hits; activation, % at 3 µM; hTAAR1 cell line, fluorescence activation, agonist mode; in the data active = activation above about 37%;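 note: CHO cells stably expressing TAAR1 with calcium dye readout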
Hits are given with their value. In the library only some 2.6% were active in any assay of this set; here they are far more common.

Cc1ccc(C(C)C)c(OCc2ccc(C(=O)N/N=C/c3cccc(O)c3O)cc2)c1 was read as Platelet DG rel inactive, VLA-4 inh inactive, TAAR1 ag inactive, TAAR1 antagonist 77, Rce1 inhib inactive, TAAR1 nonsel count 47, TAAR1 ant conf 80, Ga16 ag counter inactive and TAAR1 ag counter inactive.
Screening COc1cc(/C=C2\SC(=S)N(CCC(=O)Nc3cccc(O)c3)C2=O)cc(OC)c1OC returned Platelet DG rel inactive, VLA-4 inh inactive, TAAR1 ag inactive, TAAR1 antagonist 88, Rce1 inhib inactive, TAAR1 nonsel count 36, TAAR1 ant conf 58, Ga16 ag counter inactive and TAAR1 ag counter inactive.
For CCNC(=S)N/N=C/c1cc(C)n(-c2ccc(Cl)cc2)c1C the results were Platelet DG rel inactive, VLA-4 inh inactive, TAAR1 ag inactive, TAAR1 antagonist 101, Rce1 inhib inactive, TAAR1 nonsel count inactive, TAAR1 ant conf 77, Ga16 ag counter inactive and TAAR1 ag counter inactive.
Cc1ccc2nc(SCC(=O)Nc3cc(C)on3)nc(=O)n2c1 was read as Platelet DG rel inactive, VLA-4 inh inactive, TAAR1 ag inactive, TAAR1 antagonist inactive and Rce1 inhib inactive.
Screening Cc1cc(C)nc(NC(=NCCc2c[nH]c3ccccc23)NC(=O)Nc2ccccc2)n1 returned Platelet DG rel inactive, VLA-4 inh inactive, TAAR1 ag inactive, TAAR1 antagonist 63.9, Rce1 inhib inactive, TAAR1 nonsel count 29.6, TAAR1 ant conf 53.7, Ga16 ag counter inactive and TAAR1 ag counter inactive.
For COC(=O)C1=C(C)NC2=C(C(=O)CCC2)C1c1ccsc1 (stereo not drawn) the results were Platelet DG rel inactive and Rce1 inhib inactive.
For Cn1c(=O)n(C)c2cc([N+](=O)[O-])c(N3CCN(S(=O)(=O)c4ccccc4)CC3)cc21 the results were Platelet DG rel inactive, VLA-4 inh inactive, TAAR1 ag inactive, TAAR1 antagonist 62, Rce1 inhib inactive, TAAR1 nonsel count 26, TAAR1 ant conf 54, Ga16 ag counter 15 and TAAR1 ag counter inactive.
`COc1cccc(-c2nc(NC3CCCC3)c3ccccc3n2)c1O` gave Platelet DG rel inactive, VLA-4 inh inactive, TAAR1 ag inactive, TAAR1 antagonist 61, Rce1 inhib inactive, TAAR1 nonsel count 22, TAAR1 ant conf 53, Ga16 ag counter inactive and TAAR1 ag counter inactive.
Screening CC1CC(C)(C)N2C(=O)C3(Nc4ccccc4S3)c3cccc1c32 (stereo not drawn) returned Platelet DG rel inactive, VLA-4 inh inactive and Rce1 inhib inactive.
Screening COc1ccc(Br)cc1CN1CCN(S(=O)(=O)Cc2ccccc2)CC1 returned Platelet DG rel inactive, VLA-4 inh inactive, TAAR1 ag inactive, TAAR1 antagonist 56, Rce1 inhib inactive, TAAR1 nonsel count inactive, TAAR1 ant conf inactive, Ga16 ag counter inactive and TAAR1 ag counter inactive.
COc1ccc(-n2cc(-c3ccccc3)c3c(N4CCOCC4)ncnc32)cc1 was read as Platelet DG rel inactive, VLA-4 inh inactive, TAAR1 ag inactive, TAAR1 antagonist 69, Rce1 inhib inactive, TAAR1 nonsel count 24, TAAR1 ant conf inactive, Ga16 ag counter inactive and TAAR1 ag counter inactive.
For CCOC(=O)C1C(=O)C=C(c2ccccc2)CC1c1ccccc1 (stereo not drawn) the results were TAAR1 ag inactive, TAAR1 antagonist 59, TAAR1 nonsel count 30, TAAR1 ant conf inactive, Ga16 ag counter inactive and TAAR1 ag counter inactive.
CC(C)(C)OC(=O)C[C@@H]1C/C=C\C[C@@H](CC(=O)N[C@H](CO)Cc2ccccc2)C(=O)NC[C@H](c2ccccc2)OC1=O was read as VLA-4 inh inactive, TAAR1 ag inactive, TAAR1 antagonist 53, TAAR1 nonsel count 23, TAAR1 ant conf inactive, Ga16 ag counter inactive and TAAR1 ag counter inactive.
`O=C1NC(=O)C2(CCCC2)N1` gave TAAR1 ag inactive and TAAR1 antagonist inactive.
For Nc1ccc(C(=O)N/N=C\c2ccc(OC(=O)c3ccccc3Cl)cc2)cc1 the results were Platelet DG rel inactive, VLA-4 inh inactive, TAAR1 ag inactive, TAAR1 antagonist 68.0, Rce1 inhib inactive, TAAR1 nonsel count 28.8, TAAR1 ant conf 59.4, Ga16 ag counter inactive and TAAR1 ag counter inactive.
`CCc1nc2ccc(C(=O)Nc3cc(-c4ccccc4)ccc3OC)cn2c1N(C=O)CCC(C)C` gave TAAR1 ag inactive and TAAR1 antagonist inactive.
Screening COc1cc(C(=O)NN2C(=O)NC3(CCC(C)CC3)C2=O)ccc1OC(F)F (stereo not drawn) returned VLA-4 inh inactive, TAAR1 ag inactive and TAAR1 antagonist inactive.
`Oc1c(Br)cc(Br)cc1C=NCc1ccc(F)cc1` gave Platelet DG rel inactive, VLA-4 inh inactive, TAAR1 ag inactive, TAAR1 antagonist 52, Rce1 inhib inactive, TAAR1 nonsel count 27, TAAR1 ant conf inactive, Ga16 ag counter inactive and TAAR1 ag counter inactive.
For CCN(C[C@H]1N[C@@](CC)(C(=O)OC)[C@H]2C(=O)N(Cc3ccccc3)C(=O)[C@@H]12)C(=O)COC the results were VLA-4 inh inactive, TAAR1 ag inactive and TAAR1 antagonist inactive.
`CCNC(=O)CC1C(=O)N(CC)C(=S)N1NC(=O)c1ccccc1` (stereo not drawn) gave Platelet DG rel inactive, VLA-4 inh inactive, TAAR1 ag inactive, TAAR1 antagonist inactive and Rce1 inhib inactive.
Screening CCCc1cc(C(=O)Nc2ccc(C(=O)c3ccccc3)cc2)n(C)n1 returned Platelet DG rel inactive, VLA-4 inh inactive, TAAR1 ag inactive, TAAR1 antagonist 72, TAAR1 nonsel count 34, TAAR1 ant conf 55, Ga16 ag counter inactive and TAAR1 ag counter inactive.
Screening C/C(=N\N=c1/scc(C)n1Cc1ccco1)c1cccc([N+](=O)[O-])c1 returned Platelet DG rel inactive, TAAR1 ag inactive, TAAR1 antagonist inactive and Rce1 inhib inactive.
O=C(CSc1nnc(NC(=O)C2CCC2)s1)Nc1ccccc1Br was read as Platelet DG rel inactive, VLA-4 inh inactive, TAAR1 ag inactive, TAAR1 antagonist inactive and Rce1 inhib inactive.
`O=C(NCc1ccccc1Cl)c1ccc(Br)o1` gave Platelet DG rel inactive, VLA-4 inh inactive, TAAR1 ag inactive, TAAR1 antagonist 104, Rce1 inhib inactive, TAAR1 nonsel count inactive, TAAR1 ant conf inactive, Ga16 ag counter inactive and TAAR1 ag counter inactive.
`NC(=O)c1nsc(C(=O)N(c2ccccc2F)C(C(=O)NCc2ccc(F)cc2)c2ccc(O)cc2)c1N` (stereo not drawn) gave Platelet DG rel inactive, VLA-4 inh inactive, TAAR1 ag inactive, TAAR1 antagonist 77, Rce1 inhib inactive, TAAR1 nonsel count 34, TAAR1 ant conf inactive, Ga16 ag counter inactive and TAAR1 ag counter inactive.
